Data published in ChEMBL document CHEMBL1148329, “Synthesis and structure-activity studies on N-[5-(1H-imidazol-4-yl)-5,6,7,8-tetrahydro-1-naphthalenyl]methanesulfonamide, an imidazole-containing alpha(1A)-adrenoceptor agonist” (J Med Chem, 2004).

Columns and labels:
Canis familiaris [1] = species on record: Canis familiaris; assay: Ratio of MAP ED delta20 to that of IUP ED delta5
Canis familiaris [2] = assay: Uroselectivity was determined by measuring effective dose required for 20 mmHg increase of mean arterial pressure (MAP) in vivo in dog; format: functional, Canis lupus familiaris, Artery
Outline: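 Dog model recording intraurethral pressure (IUP) and mean arterial pressure (MAP) simultaneously. Increasing iv doses given, maximal effect of each dose taken. Doses giving a 5 mmHg rise in IUP (ED Δ5) or 20 mmHg rise in MAP (ED Δ20) were calculated, in nmol/kg ± SEM, n ≥ 4 (2 or 3 where footnoted).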

[3] = target: Alpha adrenergic receptor 1A and 1D (Rattus norvegicus) (UniProt P23944+P43140); assay: Selectivity is ratio of pKi (binding affinity) of Alpha-1D to that of alpha1A; format: protein assay
[4] = target: T1, Alpha-1A adrenergic receptor (Oryctolagus cuniculus) (UniProt O02824); assay: Functional agonism of the compounds to constrict tissue containing the alpha-1A adrenergic receptor in rabbit urethra; format: tissue-based
T1 sequence (whole entry): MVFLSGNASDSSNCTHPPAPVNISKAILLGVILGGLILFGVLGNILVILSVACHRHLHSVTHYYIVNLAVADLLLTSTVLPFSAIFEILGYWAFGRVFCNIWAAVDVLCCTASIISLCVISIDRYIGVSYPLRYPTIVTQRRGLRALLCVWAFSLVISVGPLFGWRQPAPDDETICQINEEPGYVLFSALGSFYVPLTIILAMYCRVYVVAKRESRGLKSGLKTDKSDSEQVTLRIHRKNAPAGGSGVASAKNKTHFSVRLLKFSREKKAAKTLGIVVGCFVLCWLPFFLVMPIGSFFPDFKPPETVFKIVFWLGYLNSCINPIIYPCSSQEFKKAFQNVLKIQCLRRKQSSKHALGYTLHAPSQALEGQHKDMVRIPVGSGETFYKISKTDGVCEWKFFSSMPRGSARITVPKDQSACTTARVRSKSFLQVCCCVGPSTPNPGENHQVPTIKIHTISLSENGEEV
Outline: (§1)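 α1-agonist dose–response curves in isolated tissue: rabbit urethra (α1A), rat spleen (α1B), rat aorta (α1D). Agonist potency and efficacy read from the concentration–response curves.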

[5] = target: T2, Alpha-1B adrenergic receptor (Mesocricetus auratus, UniProt P18841); assay: In vitro binding affinity towards alpha-1B adrenergic receptor of hamster clone in radioligand binding assay; format: single protein
T2 sequence (P18841 whole entry): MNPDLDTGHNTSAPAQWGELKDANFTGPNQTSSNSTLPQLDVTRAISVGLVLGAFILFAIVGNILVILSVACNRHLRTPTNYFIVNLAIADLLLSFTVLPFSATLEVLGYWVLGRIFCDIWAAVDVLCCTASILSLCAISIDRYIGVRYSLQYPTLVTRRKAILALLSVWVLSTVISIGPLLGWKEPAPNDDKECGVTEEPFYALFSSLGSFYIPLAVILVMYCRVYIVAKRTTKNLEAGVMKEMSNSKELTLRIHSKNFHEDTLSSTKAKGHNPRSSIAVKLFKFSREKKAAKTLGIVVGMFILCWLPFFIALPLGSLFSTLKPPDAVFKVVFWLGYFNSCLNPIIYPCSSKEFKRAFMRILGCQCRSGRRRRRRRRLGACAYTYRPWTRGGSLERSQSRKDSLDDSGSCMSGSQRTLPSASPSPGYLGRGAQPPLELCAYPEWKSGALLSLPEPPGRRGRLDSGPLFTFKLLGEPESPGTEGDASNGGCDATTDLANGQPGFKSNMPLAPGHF
Outline: (§2)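 Radioligand binding at α1 subtypes: α1A from rat submaxillary gland, α1B hamster clone, α1D rat clone. Run essentially per an earlier method.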

[6] = target: T1, Alpha-1A adrenergic receptor (Oryctolagus cuniculus); assay: Efficacy relative to phenylephrine (PE) to constrict tissue containing the alpha-1A adrenergic receptor in rabbit urethra; format: functional, tissue-based
Outline: as §1

[7] = target: Alpha adrenergic receptor 1A and 1B (Rattus norvegicus) (UniProt P15823+P43140); assay: Selectivity is ratio of pKi (binding affinity) of alpha-1B receptor to that of alpha-1A receptor.; format: protein assay
Alpha adrenergic receptor 1A and 1B (Rattus norvegicus), sequence (P15823 whole entry, looked up, one chain of several): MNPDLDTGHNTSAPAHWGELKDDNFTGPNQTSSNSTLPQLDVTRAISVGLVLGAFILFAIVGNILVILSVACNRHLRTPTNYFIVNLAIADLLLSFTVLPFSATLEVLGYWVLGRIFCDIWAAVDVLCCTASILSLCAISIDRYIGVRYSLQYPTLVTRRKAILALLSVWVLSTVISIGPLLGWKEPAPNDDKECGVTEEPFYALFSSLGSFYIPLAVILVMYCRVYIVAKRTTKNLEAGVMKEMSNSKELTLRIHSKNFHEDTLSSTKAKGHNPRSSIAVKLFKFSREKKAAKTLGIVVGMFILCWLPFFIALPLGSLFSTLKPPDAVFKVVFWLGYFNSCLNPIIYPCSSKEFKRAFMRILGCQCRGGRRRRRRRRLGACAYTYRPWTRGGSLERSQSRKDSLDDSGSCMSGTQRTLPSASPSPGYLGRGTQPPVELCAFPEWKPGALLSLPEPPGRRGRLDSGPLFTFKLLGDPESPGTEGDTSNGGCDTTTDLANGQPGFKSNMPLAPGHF

[8] = target: T3, Alpha-1A adrenergic receptor (Rattus norvegicus, UniProt P43140); assay: In vitro binding affinity towards alpha-1A adrenergic receptor of rat submaxillary gland in radioligand binding assay
T3 sequence (P43140 whole entry): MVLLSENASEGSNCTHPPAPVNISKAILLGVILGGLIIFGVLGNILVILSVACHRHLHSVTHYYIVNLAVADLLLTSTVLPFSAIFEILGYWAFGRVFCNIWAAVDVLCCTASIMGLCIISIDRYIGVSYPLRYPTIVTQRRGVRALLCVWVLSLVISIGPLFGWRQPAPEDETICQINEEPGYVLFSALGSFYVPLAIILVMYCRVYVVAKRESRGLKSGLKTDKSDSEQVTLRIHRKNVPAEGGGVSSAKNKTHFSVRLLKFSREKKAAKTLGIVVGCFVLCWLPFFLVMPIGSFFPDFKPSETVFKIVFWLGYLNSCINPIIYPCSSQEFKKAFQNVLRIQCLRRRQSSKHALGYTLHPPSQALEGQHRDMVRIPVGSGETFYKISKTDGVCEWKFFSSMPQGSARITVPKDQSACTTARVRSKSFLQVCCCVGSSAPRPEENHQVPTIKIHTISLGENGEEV
Outline: as §2

[9] = target: T4, Alpha-1D adrenergic receptor (Rattus norvegicus, UniProt P23944); assay: In vitro binding affinity towards alpha-1D adrenergic receptor of rat clone in radioligand binding assay
T4 sequence (P23944 whole entry): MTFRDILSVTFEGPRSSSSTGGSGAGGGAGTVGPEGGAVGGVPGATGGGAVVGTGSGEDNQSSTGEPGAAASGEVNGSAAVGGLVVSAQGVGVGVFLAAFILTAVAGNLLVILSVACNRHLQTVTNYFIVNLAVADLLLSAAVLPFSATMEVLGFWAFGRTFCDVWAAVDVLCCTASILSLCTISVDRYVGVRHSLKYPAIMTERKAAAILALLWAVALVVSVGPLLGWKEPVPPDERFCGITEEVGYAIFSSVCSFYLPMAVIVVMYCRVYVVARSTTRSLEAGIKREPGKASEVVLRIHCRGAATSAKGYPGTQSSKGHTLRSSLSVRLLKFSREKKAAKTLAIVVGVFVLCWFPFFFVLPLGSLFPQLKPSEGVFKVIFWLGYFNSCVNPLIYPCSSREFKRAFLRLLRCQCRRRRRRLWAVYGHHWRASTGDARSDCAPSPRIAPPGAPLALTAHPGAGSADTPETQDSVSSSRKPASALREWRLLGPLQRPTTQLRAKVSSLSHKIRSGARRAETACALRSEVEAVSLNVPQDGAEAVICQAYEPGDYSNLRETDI
Outline: as §2

[10] = target: T5, Alpha-2A adrenergic receptor (Rattus norvegicus) (UniProt P22909); assay: Efficacy relative to clonidine to constrict tissue containing the alpha-2A adrenergic receptor in rat prostatic vas deferens
T5 sequence (whole entry): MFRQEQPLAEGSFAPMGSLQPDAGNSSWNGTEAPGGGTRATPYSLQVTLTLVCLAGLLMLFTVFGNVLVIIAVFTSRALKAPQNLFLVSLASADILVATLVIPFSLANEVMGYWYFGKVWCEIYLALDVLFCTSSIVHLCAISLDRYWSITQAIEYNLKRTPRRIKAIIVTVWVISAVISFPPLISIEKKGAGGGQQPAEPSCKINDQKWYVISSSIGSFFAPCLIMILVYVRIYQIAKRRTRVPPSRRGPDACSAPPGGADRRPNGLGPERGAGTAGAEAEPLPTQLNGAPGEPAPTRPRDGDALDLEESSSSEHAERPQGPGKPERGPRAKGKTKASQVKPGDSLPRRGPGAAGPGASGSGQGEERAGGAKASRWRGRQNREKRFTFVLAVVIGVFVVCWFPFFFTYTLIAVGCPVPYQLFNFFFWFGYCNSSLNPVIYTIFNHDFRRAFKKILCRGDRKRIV

Row | SMILES | Ratio (Canis familiaris [1]) | ED delta20 (Canis familiaris [2]) [nM/kg] | Selectivity [3] | pD2 [4] | Ki [5] [µM] | Efficacy [6] [%] | Selectivity [7] | Ki [8] [µM] | Ki [9] [µM] | Efficacy [10] [%]
1 | CS(=O)(=O)Nc1ccc(F)c2c1CCCC2c1c[nH]cn1 (stereo not given) | 1 | 632 | 10 | 5.31 | > 10 | 64 | > 32 | – | – | –
2 | CCCS(=O)(=O)Nc1cccc2c1CCCC2c1c[nH]cn1 (stereo not given) | – | – | > 6 | – | > 10 | – | > 6 | 1.7 | > 10 | –
3 | CCS(=O)(=O)Nc1cccc2c1COC2c1c[nH]cn1 (stereo not given) | – | – | 10 | – | > 10 | – | 10 | – | > 10 | –
4 | CCS(=O)(=O)Nc1cccc(Cc2c[nH]cn2)c1C | 5.6 | 202 | 8 | – | 8.13 | 69 | 60 | 0.129 | 1 | –
5 | CS(=O)(=O)Nc1ccc(O)c2c1CCCC2c1c[nH]cn1 (stereo not given) | – | – | > 14 | 4.61 | > 10 | 34 | > 14 | – | > 10 | –
6 | Cn1cncc1C1CCCc2c(NS(C)(=O)=O)cccc21 (stereo not given) | – | – | – | – | > 10 | – | – | > 10 | > 10 | –
7 | CCS(=O)(=O)Nc1cccc(S(=O)(=O)c2c[nH]cn2)c1 | – | – | – | – | > 10 | – | – | > 10 | > 10 | –
8 | O=S(=O)(Nc1cccc2c1CCCC2c1c[nH]cn1)C1CC1 (stereo not given) | – | – | 5 | 5.25 | > 10 | 51 | > 19 | 0.537 | 2.69 | –
9 | CCS(=O)(=O)Nc1cccc(NC2=NCCN2)c1 | – | – | < 0.04 | – | > 10 | – | > 3 | 2.95 | 0.355 | –
10 | Cc1ccc(NS(C)(=O)=O)c2c1C(c1c[nH]cn1)CCC2 (stereo not given) | – | – | 7 | 4.4 | > 10 | 35 | > 26 | – | – | –
11 | CCS(=O)(=O)Nc1cccc2c1CCCC2c1c[nH]c(C)n1 (stereo not given) | – | – | > 10 | – | > 10 | – | > 10 | – | > 10 | –
12 | CS(=O)(=O)Nc1ccc(Cl)c2c1CCCC2c1c[nH]cn1 (stereo not given) | – | – | 6 | 4.35 | > 10 | 41 | > 20 | – | – | –
13 | CS(=O)(=O)Nc1cccc2c1CCCCC2c1c[nH]cn1 (stereo not given) | – | – | 2 | 4.72 | – | 17 | > 7 | – | – | –
14 | CC(C)S(=O)(=O)Nc1cccc2c1CCCC2c1c[nH]cn1 (stereo not given) | – | – | 2 | 5.17 | > 10 | 74 | > 9 | 1.15 | 2.04 | –
15 | CCS(=O)(=O)Nc1cccc2c1CCCC2CNC (stereo not given) | – | – | > 7 | – | > 10 | – | > 7 | 1.38 | > 10 | –
16 | CCS(=O)(=O)Nc1cc(F)cc2c1CCCC2c1c[nH]cn1 (stereo not given) | – | – | 44 | – | > 10 | – | > 121 | 0.0832 | 3.63 | –
17 | CCS(=O)(=O)Nc1cccc(CC2CCCN2)c1 (stereo not given) | – | – | 1 | 4.44 | > 10 | 17 | > 10 | 0.708 | 0.501 | –
18 | CCS(=O)(=O)Nc1cccc(CC2CN=CN2)c1 (stereo not given) | – | – | – | – | 10 | – | – | > 10 | 6.46 | –
19 | CCS(=O)(=O)Nc1cccc(-c2c[nH]cn2)c1 | – | – | – | – | > 10 | – | – | > 10 | > 10 | –
20 | CCS(=O)(=O)Nc1cc(C2CCCCC2)cc2c1CCCC2c1c[nH]cn1 (stereo not given) | – | – | 2 | – | – | – | 3 | – | – | –
21 | CCS(=O)(=O)Nc1cccc2c1CCCC2(O)c1c[nH]cn1 (stereo not given) | – | – | 1 | – | > 10 | – | 1 | > 10 | > 10 | –
22 | CS(=O)(=O)Nc1cccc2c1CCC[C@H]2c1c[nH]cn1 | – | 48.7 | – | – | – | 84 | – | – | – | 29
23 | CCS(=O)(=O)Nc1cccc2c1SCCC2c1c[nH]cn1 (stereo not given) | – | – | 10 | – | > 10 | – | 10 | – | > 10 | –
24 | CC(c1cccc(NS(C)(=O)=O)c1)c1c[nH]cn1 (stereo not given) | 3.4 | 234 | 1 | 5.38 | > 10 | 92 | 10 | – | – | –
25 | CCS(=O)(=O)Nc1cccc(Sc2c[nH]cn2)c1 | – | – | – | – | > 10 | – | – | > 10 | > 10 | –
